ChEMBL document CHEMBL1146995, “Aza-retinoids as novel retinoid X receptor-specific agonists” (Bioorg Med Chem Lett, 2006)

Legend:
[1] = target: T1, Retinoic acid receptor RXR-gamma (Homo sapiens, UniProt P48443); assay: Binding affinity to RXRgamma
T1 sequence (P48443 whole entry): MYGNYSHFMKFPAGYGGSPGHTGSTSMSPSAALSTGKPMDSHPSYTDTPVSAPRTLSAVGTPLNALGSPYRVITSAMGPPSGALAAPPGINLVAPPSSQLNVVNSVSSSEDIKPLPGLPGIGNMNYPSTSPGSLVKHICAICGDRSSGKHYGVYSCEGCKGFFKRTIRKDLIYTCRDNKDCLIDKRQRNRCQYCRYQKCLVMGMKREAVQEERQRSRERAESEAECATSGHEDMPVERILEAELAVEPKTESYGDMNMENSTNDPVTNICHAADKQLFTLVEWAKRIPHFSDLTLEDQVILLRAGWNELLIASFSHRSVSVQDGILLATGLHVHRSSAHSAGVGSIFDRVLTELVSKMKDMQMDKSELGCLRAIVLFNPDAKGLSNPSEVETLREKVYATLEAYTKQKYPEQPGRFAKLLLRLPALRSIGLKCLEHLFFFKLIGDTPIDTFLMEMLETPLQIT

[2] = target: T2, Retinoic acid receptor RXR-alpha (Homo sapiens, UniProt P19793); assay: Transactivation of RXRalpha in CV1 cells by cotransfection assay; format: functional, cell-based, CV-1
T2 sequence (P19793 whole entry): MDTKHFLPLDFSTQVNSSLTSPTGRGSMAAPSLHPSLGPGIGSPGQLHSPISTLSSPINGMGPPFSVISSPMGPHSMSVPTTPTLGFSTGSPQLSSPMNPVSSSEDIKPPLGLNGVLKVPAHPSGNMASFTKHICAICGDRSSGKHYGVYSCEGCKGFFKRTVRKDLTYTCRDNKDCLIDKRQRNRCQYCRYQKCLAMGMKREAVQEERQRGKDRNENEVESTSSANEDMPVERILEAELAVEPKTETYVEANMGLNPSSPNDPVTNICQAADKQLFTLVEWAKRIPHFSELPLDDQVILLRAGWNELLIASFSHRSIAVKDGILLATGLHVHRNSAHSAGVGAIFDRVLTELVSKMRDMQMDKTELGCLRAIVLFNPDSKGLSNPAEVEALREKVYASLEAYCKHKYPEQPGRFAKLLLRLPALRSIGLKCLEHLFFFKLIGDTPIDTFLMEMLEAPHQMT
Outline: (§1)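 EC50 taken from a full dose–response curve. Retinoid activity was normalized to the response to ATRA (all-trans retinoic acid). Potency (EC50) is the retinoid concentration that gives 50% of the maximal observed response.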

[3] = target: T2, Retinoic acid receptor RXR-alpha; assay: Binding affinity to RXRalpha
[4] = target: T3, Retinoic acid receptor RXR-beta (Homo sapiens, UniProt P28702); assay: Transactivation of RXRbeta in CV1 cells by cotransfection assay; format: functional, cell-based, CV-1; outline: as §1
T3 sequence (P28702 whole entry): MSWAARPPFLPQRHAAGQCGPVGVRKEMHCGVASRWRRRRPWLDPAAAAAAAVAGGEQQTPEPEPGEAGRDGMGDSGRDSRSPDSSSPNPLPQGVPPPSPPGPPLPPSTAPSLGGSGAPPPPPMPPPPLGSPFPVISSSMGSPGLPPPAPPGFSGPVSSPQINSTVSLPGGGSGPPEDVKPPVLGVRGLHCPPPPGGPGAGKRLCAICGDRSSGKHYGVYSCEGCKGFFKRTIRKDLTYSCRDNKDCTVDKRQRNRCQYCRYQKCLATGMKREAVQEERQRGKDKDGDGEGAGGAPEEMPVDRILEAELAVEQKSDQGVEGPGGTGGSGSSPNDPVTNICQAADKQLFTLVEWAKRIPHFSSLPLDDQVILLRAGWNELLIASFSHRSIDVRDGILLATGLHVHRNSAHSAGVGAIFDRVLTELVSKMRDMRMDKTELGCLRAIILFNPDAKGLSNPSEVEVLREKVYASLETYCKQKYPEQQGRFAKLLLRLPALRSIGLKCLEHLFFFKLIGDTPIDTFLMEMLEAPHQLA

[5] = target: T3, Retinoic acid receptor RXR-beta; assay: Binding affinity to RXRbeta
[6] = target: T1, Retinoic acid receptor RXR-gamma; assay: Transactivation of RXRgamma in CV1 cells by cotransfection assay; format: functional, cell-based, CV-1; outline: as §1

Row | SMILES | Ki ([1]; read-out: Ki) | EC50 ([2]; read-out: EC50) | Ki ([3]; read-out: Ki) | EC50 ([4]; read-out: EC50) | Ki ([5]; read-out: Ki) | EC50 ([6]; read-out: EC50) | EC50 ([2]; cv-1) | EC50 ([4]; cv-1) | EC50 ([6]; cv-1) | Ki [1] | Ki [5] | Ki [3]
1 | CCN(C/C=C/C(C)=C/C(=O)O)c1ccc2c(c1)C(C)(C)CCC2(C)C | 162 nM | 216 nM | 103 nM | 239 nM | 185 nM | 128 nM |  |  |  |  |  | 
2 | CC(/C=C/CN(Cc1ccccc1)c1cc(C(C)(C)C)cc(C(C)(C)C)c1)=C\C(=O)O | 207 nM |  | 121 nM |  | 238 nM |  | Not Active | Not Active | Not Active |  |  | 
3 | CC(/C=C/CNc1cc(C(C)(C)C)cc(C(C)(C)C)c1)=C\C(=O)O |  |  | 529 nM |  |  |  | Not Active | Not Active | Not Active | Not Active | Not Active | 
4 | CC(/C=C/C(=O)N(Cc1ccccc1)c1cc(C(C)(C)C)cc(C(C)(C)C)c1)=C\C(=O)O |  |  |  |  |  |  | Not Active | Not Active | Not Active | Not Active | Not Active | Not Active
5 | CC(C)=CCN(C/C=C/C(C)=C/C(=O)O)c1cc(C(C)(C)C)cc2c1CCC2(C)C | 309 nM |  | 254 nM |  | 327 nM |  | Not Active | Not Active | Not Active |  |  | 
6 | CC(/C=C/[C@H]1CCCN1c1ccc2c(c1)C(C)(C)CCC2(C)C)=C\C(=O)O | 202 nM |  | 103 nM | 1290 nM | 188 nM | 1260 nM | Not Active |  |  |  |  | 
7 | CCCN(C(=O)/C=C/C(C)=C/C(=O)O)c1cc(C(C)(C)C)cc(C(C)(C)C)c1 | 299 nM | 1000 nM | 644 nM | 151 nM | 605 nM | 669 nM |  |  |  |  |  | 
8 | CCCCCCCCN(C/C=C/C(C)=C/C(=O)O)c1cc(C(C)(C)C)cc(C(C)(C)C)c1 | 221 nM |  | 122 nM |  | 126 nM | 35 nM | Not Active | Not Active |  |  |  | 
9 | CC(/C=C/CN(CC1CC1)c1cc(C(C)(C)C)cc2c1CCC2(C)C)=C\C(=O)O | 150 nM | 123 nM | 63 nM | 98 nM | 105 nM | 100 nM |  |  |  |  |  | 
10 | CC(/C=C/CN(c1cc(C(C)(C)C)cc2c1CCC2(C)C)C(C)C)=C\C(=O)O | 121 nM | 252 nM | 67 nM | 216 nM | 301 nM | 262 nM |  |  |  |  |  | 
11 | CCCN(C/C=C/C(C)=C/C(=O)O)c1cc2c(cc1OC)C(C)(C)CCC2(C)C | 576 nM | 400 nM | 257 nM | 169 nM | 721 nM |  |  |  | Not Active |  |  | 
12 | CC(/C=C/C(=O)Nc1cc(C(C)(C)C)cc(C(C)(C)C)c1)=C\C(=O)O |  |  |  |  |  |  | Not Active | Not Active | Not Active | Not Active | Not Active | Not Active

Continued by falling Ki ([3]; read-out: Ki), values first:

Row | Ki ([1]; read-out: Ki) | EC50 ([2]; read-out: EC50) | Ki ([3]; read-out: Ki) | EC50 ([4]; read-out: EC50) | Ki ([5]; read-out: Ki) | EC50 ([6]; read-out: EC50) | EC50 ([2]; cv-1) | EC50 ([4]; cv-1) | EC50 ([6]; cv-1) | Ki [1] | Ki [5] | Ki [3] | SMILES
13 | 110 nM | 152 nM | 47 nM | 206 nM | 72 nM | 170 nM |  |  |  |  |  |  | CCCN(C/C=C/C(C)=C/C(=O)O)c1ccc2c(c1)C(C)(C)CCC2(C)C
14 | 99 nM | 64 nM | 42 nM | 117 nM | 152 nM | 125 nM |  |  |  |  |  |  | CCN(C/C=C/C(C)=C/C(=O)O)c1cc2c(cc1C)C(C)(C)CCC2(C)C
15 | 131 nM | 378 nM | 37 nM | 95 nM | 88 nM | 322 nM |  |  |  |  |  |  | CC(/C=C/CN(C)c1cc(C(C)(C)C)cc(C(C)(C)C)c1)=C\C(=O)O
16 | 35 nM | 221 nM | 31 nM | 235 nM | 24 nM | 231 nM |  |  |  |  |  |  | CCN(C/C=C/C(C)=C/C(=O)O)c1cc(C(C)(C)C)cc(C(C)(C)C)c1
17 | 31 nM | 53 nM | 21 nM | 52 nM | 60 nM | 50 nM |  |  |  |  |  |  | CCCCN(C/C=C/C(C)=C/C(=O)O)c1cc(C(C)(C)C)cc2c1CCC2(C)C
18 | 100 nM | 179 nM | 21 nM | 161 nM | 63 nM | 147 nM |  |  |  |  |  |  | CC(/C=C/[C@@H]1CCCN1c1ccc2c(c1)C(C)(C)CCC2(C)C)=C\C(=O)O
19 | 211 nM | 231 nM | 18 nM | 212 nM | 161 nM | 223 nM |  |  |  |  |  |  | CCCN(C/C=C/C(C)=C/C(=O)O)c1cc2c(cc1C)C(C)(C)CCC2(C)C
20 | 38 nM | 99 nM | 17 nM | 69 nM | 34 nM | 63 nM |  |  |  |  |  |  | CCCN(C/C=C/C(C)=C/C(=O)O)c1cc(C(C)(C)C)cc(C(C)(C)C)c1
21 | 10 nM | 22 nM | 8 nM | 21 nM | 12 nM | 19 nM |  |  |  |  |  |  | CCCN(C/C=C/C(C)=C/C(=O)O)c1cc(C(C)(C)C)cc2c1CCC2(C)C
